Results from ChEMBL document CHEMBL4342456, “Preventing Morphine-Seeking Behavior through the Re-Engineering of Vincamine's Biological Activity” (J Med Chem, 2020).

Tests used:
[1] = target: C-C chemokine receptor type 8 (Homo sapiens, UniProt P51685); assay: (§1) Antagonist activity at human CCR8 expressed in CHOK1 cells assessed as inhibition in CCL1-induced beta-arrestin 2 recruitment at 20 uM incubated for 30 mins followed by CCL1 addition and measured after 90 or 180 mins by pathhunter beta-arrestin assay relative to control; assay type: cell-based
Summary of the method: (§2)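 PathHunter beta-arrestin recruitment, antagonist mode, run at DiscoverX. Cells seeded and held at 37 °C, then preincubated with test sample for 30 min at 37 °C or room temperature (1% vehicle). Agonist then added at EC80 for 90 or 180 min. IC50 comes from concentration–response runs in the same format.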

Cannabinoid receptor 1 = Cannabinoid receptor 1 (Homo sapiens, UniProt P21554); assay: Antagonist activity at human Gi/o-coupled CNR1 expressed in CHOK1 cells assessed as inhibition in CP55940-induced beta-arrestin 2 recruitment at 20 uM incubated for 30 mins followed by CP55940 addition and measured after 90 or 180 mins by pathhunter beta-arrestin assay relative to control; assay type: cell-based; summary of the method: as §2
[2] = target: T1, Glucose-dependent insulinotropic receptor (Homo sapiens) (UniProt Q8TDV5); assay: Antagonist activity at human GPR119 assessed as inhibition in oleoylethanolamide-induced beta-arrestin 2 recruitment at 20 uM incubated for 30 mins followed by oleoylethanolamide addition and measured after 90 or 180 mins by pathhunter beta-arrestin assay relative to control; summary of the method: as §2
T1 sequence (whole entry): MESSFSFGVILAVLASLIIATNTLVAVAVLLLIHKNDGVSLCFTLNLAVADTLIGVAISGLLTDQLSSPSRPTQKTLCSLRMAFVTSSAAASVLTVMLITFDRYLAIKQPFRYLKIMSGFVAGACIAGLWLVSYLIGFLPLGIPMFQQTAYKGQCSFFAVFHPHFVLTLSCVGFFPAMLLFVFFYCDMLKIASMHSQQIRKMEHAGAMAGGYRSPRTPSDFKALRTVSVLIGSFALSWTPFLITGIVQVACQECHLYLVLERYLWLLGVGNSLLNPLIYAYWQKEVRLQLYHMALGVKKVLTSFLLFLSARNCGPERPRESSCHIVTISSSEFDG

[3] = target: T2, Neuropeptide S receptor (Homo sapiens) (UniProt Q6W5P4); assay: as §1, with “Gq-coupled NPSR1b” for “CCR8”, “human U2OS” for “CHOK1”, “neuropeptide S-induced” for “CCL1-induced”, “neuropeptide S” for “CCL1”; assay type: cell-based; summary of the method: as §2
T2 sequence (whole entry): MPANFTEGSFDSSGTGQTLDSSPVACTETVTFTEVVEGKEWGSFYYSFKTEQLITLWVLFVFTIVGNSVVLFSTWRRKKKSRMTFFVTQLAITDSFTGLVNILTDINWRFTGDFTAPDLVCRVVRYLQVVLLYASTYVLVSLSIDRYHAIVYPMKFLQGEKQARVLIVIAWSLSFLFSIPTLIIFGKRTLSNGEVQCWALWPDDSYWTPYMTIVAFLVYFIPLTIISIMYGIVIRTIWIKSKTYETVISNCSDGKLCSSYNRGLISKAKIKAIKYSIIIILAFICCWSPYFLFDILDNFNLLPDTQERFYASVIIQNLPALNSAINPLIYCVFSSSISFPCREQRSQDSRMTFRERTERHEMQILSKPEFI

[4] = target: T3, Muscarinic acetylcholine receptor M4 (Homo sapiens, UniProt P08173); assay: Antagonist activity at human Gs/Gi/o-coupled CHRM4 expressed in CHOK1 cells assessed as inhibition in acetylcholine-induced beta-arrestin 2 recruitment incubated for 30 mins followed by acetylcholine addition and measured after 90 or 180 mins by pathhunter beta-arrestin assay; assay type: cell-based
T3 sequence (P08173 whole entry): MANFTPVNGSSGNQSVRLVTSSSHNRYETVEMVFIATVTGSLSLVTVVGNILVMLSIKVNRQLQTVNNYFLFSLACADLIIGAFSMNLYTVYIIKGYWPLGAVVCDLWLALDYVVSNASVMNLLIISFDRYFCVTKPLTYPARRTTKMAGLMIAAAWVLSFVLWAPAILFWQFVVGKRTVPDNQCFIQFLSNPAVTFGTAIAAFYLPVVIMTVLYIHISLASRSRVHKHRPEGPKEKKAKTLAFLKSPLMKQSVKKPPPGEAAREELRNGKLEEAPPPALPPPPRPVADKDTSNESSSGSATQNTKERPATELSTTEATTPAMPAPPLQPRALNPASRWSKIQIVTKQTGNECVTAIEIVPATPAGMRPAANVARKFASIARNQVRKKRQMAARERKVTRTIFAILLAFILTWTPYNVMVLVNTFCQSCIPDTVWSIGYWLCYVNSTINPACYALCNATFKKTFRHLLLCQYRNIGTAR
Summary of the method: as §2, with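 “min. […]” for “min.”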

[5] = Stability of compound in pH 2.0 HCl aqueous solution assessed as parent compound remaining at 0.025 mmol measured after 24 hrs; assay type: physicochemical; conditions: read-out: Stability
Summary of the method: (§3)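 Acid stability: compound held 24 h at 37 °C in acidic aqueous media at pH 2.0 or pH 4.88. Percent recovery of parent compound was measured.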

[6] = Stability of compound in pH 4.88 HCl aqueous solution assessed as parent compound remaining at 0.026 mmol measured after 24 hrs; assay type: physicochemical; conditions: read-out: Stability; summary of the method: as §3
[7] = Toxicity in C57BL/6J mouse assessed as induction of behavioral changes at 60 nmol, icv; conditions: in vivo, icv_or_intrathecal
[8] = Toxicity in C57BL/6J mouse at 60 nmol, icv measured for 2 days by conditioned place preference test; conditions: in vivo, icv_or_intrathecal, 48 h
[9] = target: Histamine H1 receptor (Homo sapiens) (UniProt P35367); conditions: at 20 µM
Chain of Histamine H1 receptor (Homo sapiens) (P35367 whole entry): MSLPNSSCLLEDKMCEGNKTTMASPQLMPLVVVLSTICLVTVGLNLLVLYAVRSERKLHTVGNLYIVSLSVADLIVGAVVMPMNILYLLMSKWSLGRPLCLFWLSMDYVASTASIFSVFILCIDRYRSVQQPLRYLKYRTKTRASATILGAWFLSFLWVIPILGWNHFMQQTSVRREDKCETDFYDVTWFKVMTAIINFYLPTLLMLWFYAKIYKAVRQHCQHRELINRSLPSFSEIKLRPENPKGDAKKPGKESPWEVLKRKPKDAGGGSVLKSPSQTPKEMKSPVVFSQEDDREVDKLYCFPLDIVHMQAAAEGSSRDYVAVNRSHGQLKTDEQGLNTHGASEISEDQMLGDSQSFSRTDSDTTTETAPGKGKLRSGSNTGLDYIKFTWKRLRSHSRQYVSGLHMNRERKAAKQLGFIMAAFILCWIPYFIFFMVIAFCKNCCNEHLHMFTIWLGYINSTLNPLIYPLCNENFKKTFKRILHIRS

Chain of Cannabinoid receptor 1 (P21554 whole entry): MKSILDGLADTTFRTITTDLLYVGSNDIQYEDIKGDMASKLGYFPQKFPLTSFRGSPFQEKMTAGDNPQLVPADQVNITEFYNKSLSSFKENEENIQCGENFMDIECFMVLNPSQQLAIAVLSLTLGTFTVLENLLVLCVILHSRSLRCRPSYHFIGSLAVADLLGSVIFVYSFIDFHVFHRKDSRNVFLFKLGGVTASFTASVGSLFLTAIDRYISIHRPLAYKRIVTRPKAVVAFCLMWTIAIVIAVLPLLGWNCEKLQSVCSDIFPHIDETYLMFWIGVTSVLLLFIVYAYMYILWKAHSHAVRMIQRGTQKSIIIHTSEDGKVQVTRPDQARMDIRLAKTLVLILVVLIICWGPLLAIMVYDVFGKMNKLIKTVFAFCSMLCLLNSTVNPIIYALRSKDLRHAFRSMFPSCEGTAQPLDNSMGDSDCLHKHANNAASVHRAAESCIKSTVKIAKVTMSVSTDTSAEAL
Chain of C-C chemokine receptor type 8 (P51685 whole entry): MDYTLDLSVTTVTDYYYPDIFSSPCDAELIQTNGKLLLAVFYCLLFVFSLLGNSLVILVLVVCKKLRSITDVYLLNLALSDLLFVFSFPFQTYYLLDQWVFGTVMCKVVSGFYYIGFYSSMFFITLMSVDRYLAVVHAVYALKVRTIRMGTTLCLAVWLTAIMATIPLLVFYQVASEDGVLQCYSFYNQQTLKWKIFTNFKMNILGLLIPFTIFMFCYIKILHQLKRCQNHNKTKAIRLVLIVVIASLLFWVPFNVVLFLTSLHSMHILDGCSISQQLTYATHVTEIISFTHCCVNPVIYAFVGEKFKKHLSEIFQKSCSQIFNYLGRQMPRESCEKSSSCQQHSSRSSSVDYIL

SMILES: CC[C@@]12CCCN3CCc4c([nH]c5ccccc45)[C@]31N(Cc1cn(Cc3ccccc3)nn1)C(=O)C2
- inhibition [1]: 59%
- inhibition (Cannabinoid receptor 1): 48%
- inhibition [2]: 30%
- inhibition [3]: 30%
- IC50 [4]: 12.5 µM
- remaining at 24 h, 0.025 mmol [5]: 92.1%
- remaining at 24 h, 0.026 mmol [6]: 99.2%
- Activity [7]: Non-Toxic
- Activity [8]: Non-Toxic
- inhibition [9]: 17%
